Compound activity from PubChem.
Yeast lifespan up = extends the lifespan of yeast | S. cerevisiae growth with nicotinamide, OD615; deaD strain in restrictive glucose medium | 130,000 compounds, 0.68% hits | inhibition of the nicotinamide effect, % at 10 µM;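 active = inhibition above a set limit, placed 3 SD over the median of all compounds, cut at about 26% in these data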
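Material: Modified budding yeast, DeaD strain | Medium: Restrictive glucose medium | Probe or stimulus: 1.5 mM nicotinamide | Dosing: Single dose 10 µM compound, 0.25% DMSO | Times: 48 h at 30 °C | Technique: OD615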
Phagocytosis inh = macrophage phagocytosis inhibition | AID 1029 | J774A.1 macrophage IgG-bead phagocytosis, imaging | inhibition, % at 5 µM | 110,000 compounds, 0.07% hits;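 active = inhibition above the mean of the plate negative controls plus 5 SD, cut at about 13% in these data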;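 also: phagocytic index as fraction of beads internalized from green versus red external bead signal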
RAM network inh = blocks the yeast RAM network; 190,000 compounds, 1.8% hits; S. cerevisiae dse1pr::URA3 reporter, 5-FOA growth OD615, 2 d; analog-sensitive cbk1-as2 kinase mutant strain; inhibition, % at 50 µM;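 active = inhibition above a set limit, 3 SD over mean compound inhibition, cut at about 8.4% in these data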;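 also: inhibition rescues growth on 5-FOA so higher OD means more RAM inhibition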
BB579 growth dn = yeast BB579 growth reduction in restrictive medium; 140,000 compounds, 0.51% hits; S. cerevisiae BB579 growth, OD615, 48 h; inhibition, % at 10 µM; AID 804;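 active = inhibition above a set limit, 3 SD over the mean compound inhibition, cut at about 44% in these data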
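System: DeaD yeast strain BB579; buffer or medium: CSMM-D dextrose restrictive medium; technique: OD at 615 nm; schedule: 4 h cell preincubation, 48 h compound exposure, 30 °C humidified; doses: single 10 µM dose; controls: amphotericin B 10 µg/mL, positive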
Measles CPE = protection of cells from measles virus; Measles virus-infected cells, CPE protection, absorbance; protection (pct of control), % at 4 µM; 140,000 compounds, 1.5% hits; AID 841; in the data active = protection mostly above about 24%, no sharp cut-off; inactive = mostly below about 26%
Hits are given with their value; i = inactive; nt = not tested or not shown. Only some compounds are listed: those with a hit (about 3.6% of all), similar ones and a draw of the others.

SMILES	Yeast lifespan up	Phagocytosis inh	RAM network inh	BB579 growth dn	Measles CPE
Cc1c(NC(=O)c2c(N)n(-c3ccccc3)c3nc4ccccc4nc23)c(=O)n(-c2ccccc2)n1C	i	i	i	i	59
Cc1ccc(CN2CCNC2=O)cc1	i	i	i	i	i
COc1ccc(Oc2c(C)oc3c(CN4CCOCC4)c(O)ccc3c2=O)cc1	i	nt	i	i	34
O=C(CN(c1cccc(C(F)(F)F)c1)S(=O)(=O)c1ccc(Cl)c([N+](=O)[O-])c1)NCc1ccccc1	i	i	i	i	i
O=C1CCCC(=O)N1c1ccc(Oc2ccc(Cl)cc2)cc1	i	i	i	i	i
O=C(NCc1ccccc1)c1cccc(NC(=O)c2ccco2)c1	i	i	i	i	i
COc1cccc(C(=O)N2C(C(=O)O)CSC2c2ccccc2Cl)c1 (stereo not given)	i	i	i	i	i
CCOC(=O)c1ccc(-n2[nH]c(-c3ccccc3)cc2=O)cc1	i	i	9.6	97	i
CCOc1ccc(/C=N/OCC(=O)NC(c2ccccc2)c2ccccc2)cc1	i	i	10	i	i
O=[N+]([O-])c1cccc(-n2nnnc2CN2CCCC2)c1	nt	nt	i	nt	nt
CCCCCCOC(=O)C(C#N)c1nc2ccccc2nc1N1CCN(C)CC1 (stereo not given)	i	i	i	i	i
C=CCn1c(SCC(=O)N2CC(=O)Nc3ccccc32)nc2scc(-c3ccccc3)c2c1=O	i	i	i	i	81
CCOC(=O)c1nn(-c2ccccc2C)c2nc(Nc3ccccc3)cc(=O)n12	i	i	8.4	i	i
CC(C)(C)C1CCC2(CC1)NC(=S)N(c1ccccc1)N2 (stereo not given)	nt	nt	i	i	i
CCc1ccccc1NC(=O)c1ccc([N+](=O)[O-])s1	nt	nt	i	nt	nt
COc1ccc(C(=O)/C=C/c2ccc(F)cc2)c(OC(=O)c2ccc([N+](=O)[O-])cc2)c1	i	i	i	i	i
Cc1cc(OCc2cn3cccnc3n2)ccc1Cl	i	i	i	i	i
Fc1ccccc1Cc1noc(CN2CCN(c3ccc(Cl)cn3)CC2)n1	nt	nt	i	nt	nt
CC(C)C(=O)Nc1ccc(NC(=O)c2ccco2)cn1	i	i	i	i	55.0
O=C(CSc1c(Cl)cccc1Cl)N1CCC(c2nc3ccccc3s2)CC1	i	nt	9.4	i	i
C=CCNC(=O)c1ccccc1CCc1ccccc1	nt	nt	i	nt	nt
CC(C)CN=C(NS(=O)(=O)c1ccccc1)C(Cl)(Cl)Cl	44	i	i	i	i
CC(C)(C)NC(=O)CN(C(=O)Cn1nnc(-c2ccc(Cl)cc2)n1)C1CCN(Cc2ccccc2)CC1	nt	nt	i	i	i
O=C(NC(=S)N1CCc2ccccc21)c1ccccc1Br	27	i	i	i	i
CCOC(=O)Cn1c2ccccc2c2nc3ccccc3nc21	i	i	i	i	46
SMILES	Yeast lifespan up	Phagocytosis inh	RAM network inh	BB579 growth dn	Measles CPE
CCOC(=O)c1c(NC(=O)COc2ncnc3ccccc23)sc(C)c1CC	i	i	i	i	i
O=c1c2cccc3c2c(nn1CN1CCOCC1)-c1ccccc1-3	i	i	i	93	59
FC(F)(F)c1nnc(-c2ccccc2)nc1Sc1ccccc1	i	nt	i	i	i
O=C(/C=C/c1ccc(N2CCCCC2)c([N+](=O)[O-])c1)c1ccc(O)cc1	nt	nt	8.6	nt	nt
COC(=O)C1=C(C)NC(C)=C(C(=O)OC)C1c1ccc2ccccc2n1	i	i	i	i	i
O=C(CSc1cc(Cl)ccc1Cl)NCC(=O)Nc1ccc(F)c(F)c1F	i	i	9.4	i	i
CC(C)=NOc1cc(NC(=O)CCl)cc([N+](=O)[O-])c1	i	i	i	i	i
CCCn1c(N)c(C(c2ccc(C(=O)OC)cc2)N2CCN(c3ccccc3)CC2)c(=O)[nH]c1=O (stereo not given)	i	i	i	i	42
Cc1ccc(C)c(N2CCN(c3cnn(-c4nc5ccccc5s4)c(=O)c3Cl)CC2)c1	i	nt	9.1	i	i
S=C(Nc1ccc(Oc2ccccc2)cc1)NC1CCCCC1	i	i	i	i	i
CS(=O)(=O)c1nsc2nc(=O)c(/C=C3\C=Nc4ccccc43)c(N)n12	nt	nt	9.9	nt	nt
COC(=O)c1ccc(CSc2nnc(-c3c[nH]c4ccccc34)n2-c2ccccc2)cc1	i	i	i	i	53.8
COc1ccc(C2=C(C=Nc3c(C)n(C)n(-c4ccccc4)c3=O)C(c3ccccc3C)c3ccccc3O2)cc1OC (stereo not given)	i	nt	i	i	i
CCC1=NN2C(=N)/C(=C/c3c(C)nn(-c4ccccc4)c3Cl)C(=O)N=C2S1	i	i	i	i	71
Cn1ncc(C#N)c1/N=C/N1CCOCC1	40	i	i	i	i
O=C(Nc1ccccc1NC(=O)NC1CCCCC1)NC1CCCCC1	i	i	i	i	i
